Reference: ChEMBL document CHEMBL4689842, “EUbOPEN Chemogenomics Library wave 1” (2021)
“And” between values parts separate entries of the source, which are not always exact repeats. Equal values may be shown once.

Test system: Fibroblast
Experiment: Multiplex assay against human fibroblast
Assay type: toxicity, cell-based
How it was run: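 Four dyes were applied at seeding to live cells: Hoechst33342, BioTracker Green Microtubule Cytoskeleton Dye, MitoTracker Red and Annexin V Alexa Fluor 680. Imaging after compound addition used a CQ1 microscope at 37°C and 5% CO2. CellPathfinder machine-learning gating then sorted cells into Hoechst high-intensity objects or normal cells, normal cells into healthy, pyknosed or fragmented nuclei, and pyknosed cells into mitotic or apoptotic, with tubulin, mitochondrial-mass and membrane-permeability phenotypes given as per cents of healthy-nucleus cells.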

[1] = 12 h, 1 µM, compound concentration 1 uM, replicate 1
[2] = 12 h, 1 µM, compound concentration 1 uM, replicate 2
[3] = 12 h, 10 µM, compound concentration 10 uM, replicate 1
[4] = 12 h, 10 µM, compound concentration 10 uM, replicate 2
[5] = 24 h, 1 µM, compound concentration 1 uM, replicate 1
[6] = 24 h, 1 µM, compound concentration 1 uM, replicate 2
[7] = 24 h, 10 µM, compound concentration 10 uM, replicate 1
[8] = 24 h, 10 µM, compound concentration 10 uM, replicate 2
[9] = 48 h, 1 µM, compound concentration 1 uM, replicate 1
[10] = 48 h, 1 µM, compound concentration 1 uM, replicate 2
[11] = 48 h, 10 µM, compound concentration 10 uM, replicate 1
[12] = 48 h, 10 µM, compound concentration 10 uM, replicate 2

SMILES: CC1=C(C(=O)Nc2cc3cn[nH]c3cc2F)C(c2ccc(C(F)(F)F)cc2)CC(=O)N1 (stereo not drawn)
- Population Apoptotic (%) [1]: 78%
- Population Fragmented Nuclei (%) [1]: 29%
- Population Healthy Nuclei (%) [1]: 41%
- Population Hoechst High Intensity Objects (%) [1]: 12%
- Population Membrane Permeable-Phenotype (%) [1]: 20%
- Population Mitochondria Different-Phenotype (%) [1]: 6%
- Population Mitotic Cells (%) [1]: 21%
- Population Normal (%) [1]: 87%
- Population Pyknosed Nuclei (%) [1]: 29%
- Population Tubulin-Different-Phenotype (%) [1]: 31%
- Total Cell Count [1]: 124
- Population Apoptotic (%) [2]: 50%
- Population Fragmented Nuclei (%) [2]: 2%
- Population Healthy Nuclei (%) [2]: 93%
- Population Hoechst High Intensity Objects (%) [2]: 10%
- Population Membrane Permeable-Phenotype (%) [2]: 4%
- Population Mitochondria Different-Phenotype (%) [2]: 9%
- Population Mitotic Cells (%) [2]: 50%
- Population Normal (%) [2]: 89%
- Population Pyknosed Nuclei (%) [2]: 4%
- Population Tubulin-Different-Phenotype (%) [2]: 14%
- Total Cell Count [2]: 76
- Population Apoptotic (%) [3]: 55%
- Population Fragmented Nuclei (%) [3]: 25%
- Population Healthy Nuclei (%) [3]: 46%
- Population Hoechst High Intensity Objects (%) [3]: 9%
- Population Membrane Permeable-Phenotype (%) [3]: 24%
- Population Mitochondria Different-Phenotype (%) [3]: 11%
- Population Mitotic Cells (%) [3]: 44%
- Population Normal (%) [3]: 90%
- Population Pyknosed Nuclei (%) [3]: 27%
- Population Tubulin-Different-Phenotype (%) [3]: 50%
- Total Cell Count [3]: 144
- Population Apoptotic (%) [4]: 50%
- Population Fragmented Nuclei (%) [4]: 21%
- Population Healthy Nuclei (%) [4]: 70%
- Population Membrane Permeable-Phenotype (%) [4]: 5%
- Population Mitochondria Different-Phenotype (%) [4]: 12%
- Population Mitotic Cells (%) [4]: 50%
- Population Pyknosed Nuclei (%) [4]: 7%
- Population Tubulin-Different-Phenotype (%) [4]: 25%
- Total Cell Count [4]: 97
- Population Apoptotic (%) [5]: 54%
- Population Fragmented Nuclei (%) [5]: 20%
- Population Healthy Nuclei (%) [5]: 56%
- Population Hoechst High Intensity Objects (%) [5]: 18%
- Population Membrane Permeable-Phenotype (%) [5]: 35%
- Population Mitochondria Different-Phenotype (%) [5]: 1%
- Population Mitotic Cells (%) [5]: 45%
- Population Normal (%) [5]: 81%
- Population Pyknosed Nuclei (%) [5]: 23%
- Population Tubulin-Different-Phenotype (%) [5]: 25%
- Total Cell Count [5]: 127
- Population Apoptotic (%) [6]: 42%
- Population Fragmented Nuclei (%) [6]: 7%
- Population Healthy Nuclei (%) [6]: 86%
- Population Hoechst High Intensity Objects (%) [6]: 4%
- Population Membrane Permeable-Phenotype (%) [6]: 10%
- Population Mitochondria Different-Phenotype (%) [6]: 13%
- Population Mitotic Cells (%) [6]: 57%
- Population Normal (%) [6]: 95%
- Population Pyknosed Nuclei (%) [6]: 6%
- Population Tubulin-Different-Phenotype (%) [6]: 16%
- Total Cell Count [6]: 93
- Population Apoptotic (%) [7]: 40%
- Population Fragmented Nuclei (%) [7]: 25%
- Population Healthy Nuclei (%) [7]: 54%
- Population Hoechst High Intensity Objects (%) [7]: 9%
- Population Membrane Permeable-Phenotype (%) [7]: 22%
- Population Mitochondria Different-Phenotype (%) [7]: 8%
- Population Mitotic Cells (%) [7]: 59%
- Population Normal (%) [7]: 90%
- Population Pyknosed Nuclei (%) [7]: 19%
- Population Tubulin-Different-Phenotype (%) [7]: 40%
- Total Cell Count [7]: 125
- Population Apoptotic (%) [8]: 75%
- Population Fragmented Nuclei (%) [8]: 23%
- Population Healthy Nuclei (%) [8]: 68%
- Population Hoechst High Intensity Objects (%) [8]: 6%
- Population Membrane Permeable-Phenotype (%) [8]: 4%
- Population Mitochondria Different-Phenotype (%) [8]: 14%
- Population Mitotic Cells (%) [8]: 25%
- Population Normal (%) [8]: 93%
- Population Pyknosed Nuclei (%) [8]: 8%
- Population Tubulin-Different-Phenotype (%) [8]: 29%
- Total Cell Count [8]: 119
- Population Apoptotic (%) [9]: 66%
- Population Fragmented Nuclei (%) [9]: 33%
- Population Healthy Nuclei (%) [9]: 48%
- Population Hoechst High Intensity Objects (%) [9]: 11%
- Population Membrane Permeable-Phenotype (%) [9]: 19%
- Population Mitochondria Different-Phenotype (%) [9]: 5%
- Population Mitotic Cells (%) [9]: 33%
- Population Normal (%) [9]: 88%
- Population Pyknosed Nuclei (%) [9]: 18%
- Population Tubulin-Different-Phenotype (%) [9]: 14%
- Total Cell Count [9]: 131
- Population Apoptotic (%) [10]: 33%
- Population Fragmented Nuclei (%) [10]: 31%
- Population Healthy Nuclei (%) [10]: 65%
- Population Hoechst High Intensity Objects (%) [10]: 22%
- Population Membrane Permeable-Phenotype (%) [10]: 6%
- Population Mitochondria Different-Phenotype (%) [10]: 0%
- Population Mitotic Cells (%) [10]: 66%
- Population Normal (%) [10]: 77%
- Population Pyknosed Nuclei (%) [10]: 3%
- Population Tubulin-Different-Phenotype (%) [10]: 23%
- Total Cell Count [10]: 127
- Population Apoptotic (%) [11]: 46%
- Population Fragmented Nuclei (%) [11]: 33%
- Population Healthy Nuclei (%) [11]: 54%
- Population Hoechst High Intensity Objects (%) [11]: 11%
- Population Membrane Permeable-Phenotype (%) [11]: 26%
- Population Mitochondria Different-Phenotype (%) [11]: 4%
- Population Mitotic Cells (%) [11]: 53%
- Population Normal (%) [11]: 88%
- Population Pyknosed Nuclei (%) [11]: 11%
- Population Tubulin-Different-Phenotype (%) [11]: 23%
- Total Cell Count [11]: 130
- Population Apoptotic (%) [12]: 62%
- Population Fragmented Nuclei (%) [12]: 26%
- Population Healthy Nuclei (%) [12]: 65%
- Population Membrane Permeable-Phenotype (%) [12]: 7%
- Population Mitochondria Different-Phenotype (%) [12]: 1%
- Population Mitotic Cells (%) [12]: 37%
- Population Pyknosed Nuclei (%) [12]: 8%
- Population Tubulin-Different-Phenotype (%) [12]: 22%
- Total Cell Count [12]: 109

SMILES: CN1CCN(Cc2cc(NC(=O)c3ccc4c(c3)CN(c3ccccc3)CC4)cc(C(F)(F)F)c2)CC1
- Population Apoptotic (%) [1]: 72% and 64%
- Population Fragmented Nuclei (%) [1]: 42% and 27%
- Population Healthy Nuclei (%) [1]: 43% and 53%
- Population Hoechst High Intensity Objects (%) [1]: 27% and 18%
- Population Membrane Permeable-Phenotype (%) [1]: 4% and 12%
- Population Mitochondria Different-Phenotype (%) [1]: 6% and 7%
- Population Mitotic Cells (%) [1]: 27% and 35%
- Population Normal (%) [1]: 72% and 81%
- Population Pyknosed Nuclei (%) [1]: 14% and 19%
- Population Tubulin-Different-Phenotype (%) [1]: 30% and 14%
- Total Cell Count [1]: 315 and 180
- Population Apoptotic (%) [2]: 75% and 40%
- Population Fragmented Nuclei (%) [2]: 55% and 53%
- Population Healthy Nuclei (%) [2]: 37% and 39%
- Population Hoechst High Intensity Objects (%) [2]: 36% and 35%
- Population Mitochondria Different-Phenotype (%) [2]: 13% and 31%
- Population Mitotic Cells (%) [2]: 25% and 60%
- Population Normal (%) [2]: 63% and 64%
- Population Pyknosed Nuclei (%) [2]: 6%
- Total Cell Count [2]: 92 and 114
- Population Apoptotic (%) [5]: 74% and 57%
- Population Fragmented Nuclei (%) [5]: 33% and 27%
- Population Healthy Nuclei (%) [5]: 52% and 58%
- Population Hoechst High Intensity Objects (%) [5]: 41% and 15%
- Population Membrane Permeable-Phenotype (%) [5]: 6% and 4%
- Population Mitochondria Different-Phenotype (%) [5]: 25% and 10%
- Population Mitotic Cells (%) [5]: 25% and 42%
- Population Normal (%) [5]: 58% and 84%
- Population Pyknosed Nuclei (%) [5]: 14% and 13%
- Total Cell Count [5]: 365 and 178
- Population Apoptotic (%) [6]: 100% and 40%
- Population Fragmented Nuclei (%) [6]: 57% and 61%
- Population Healthy Nuclei (%) [6]: 33% and 32%
- Population Hoechst High Intensity Objects (%) [6]: 39% and 37%
- Population Membrane Permeable-Phenotype (%) [6]: 21% and 12%
- Population Mitochondria Different-Phenotype (%) [6]: 15% and 16%
- Population Normal (%) [6]: 60% and 62%
- Population Pyknosed Nuclei (%) [6]: 8% and 6%
- Population Tubulin-Different-Phenotype (%) [6]: 21% and 48%
- Total Cell Count [6]: 93 and 124
